# Measured values: publication PMC3095849 (Bioorganic & medicinal chemistry, 2011)
# Where a name gives a salt, the structure may show the parent alone. Read-outs that look alike come from different tables or passages of the source.
# Legend:
# human κ opioid receptor [1] = target: T1, human κ opioid receptor (Homo sapiens, UniProt P41145); details: cited from earlier work
# human κ opioid receptor [2] = target: T1, human κ opioid receptor; test: Opioid binding, [3H]U69,593, CHO membranes; details: ratio of Ki values μ/κ/δ
# human κ opioid receptor [3] = target: T1, human κ opioid receptor; test: [35S]GTPγS binding assay, agonist properties, kappa; format: biochemical
# human μ opioid receptor = human μ opioid receptor (Homo sapiens, UniProt P35372); test: [35S]GTPγS binding assay, agonist properties, mu; format: biochemical
# human μ opioid receptor, sequence (P35372 whole entry): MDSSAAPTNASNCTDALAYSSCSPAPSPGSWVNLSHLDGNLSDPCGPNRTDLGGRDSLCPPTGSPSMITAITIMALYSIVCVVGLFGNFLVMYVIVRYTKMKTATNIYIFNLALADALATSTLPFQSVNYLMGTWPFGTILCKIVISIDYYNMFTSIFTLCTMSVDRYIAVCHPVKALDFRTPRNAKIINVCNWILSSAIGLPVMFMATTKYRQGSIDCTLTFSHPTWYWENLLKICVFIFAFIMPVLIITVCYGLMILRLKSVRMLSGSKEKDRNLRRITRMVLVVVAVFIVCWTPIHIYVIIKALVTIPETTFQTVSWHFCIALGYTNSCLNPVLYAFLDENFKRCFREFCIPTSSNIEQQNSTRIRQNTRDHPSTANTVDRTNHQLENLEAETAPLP
# Procedure, shortened: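 CHO cells stably expressing human μ receptor, grown in DMEM with 10% FBS at 37°C, 5% CO2. Membranes incubated with 12 concentrations of test compound in 50 mM Tris-HCl pH 7.4, 3 μM GDP, 3 mM MgCl2, 0.2 mM EGTA, 100 mM NaCl, plus 0.08 nM [35S]GTPγS, 60 min, 30°C. Nonspecific: 10 μM GTPγS. Filtration, scintillation counting. EC50 and Emax calculated. Three experiments in triplicate.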
# human κ opioid receptor [4] = target: T1, human κ opioid receptor; test: [35S]GTPγS binding assay, inhibition of U50,488-stimulated binding, kappa; format: biochemical; details: read-out: Kappa (Antagonist) IC50; binding stimulated by 100 nM U50,488
# Procedure, shortened: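 Antagonist mode: membranes from CHO cells stably expressing human κ receptor, with 12 concentrations of test compound and 0.08 nM [35S]GTPγS. Buffer: 50 mM Tris-HCl pH 7.4, 3 μM GDP, 3 mM MgCl2, 0.2 mM EGTA, 100 mM NaCl. Incubated 60 min at 30°C. Nonspecific binding: 10 μM GTPγS. Filtered and counted. IC50 and Imax calculated. Three experiments in triplicate, mean ± SEM.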
# T1 sequence (P41145 whole entry): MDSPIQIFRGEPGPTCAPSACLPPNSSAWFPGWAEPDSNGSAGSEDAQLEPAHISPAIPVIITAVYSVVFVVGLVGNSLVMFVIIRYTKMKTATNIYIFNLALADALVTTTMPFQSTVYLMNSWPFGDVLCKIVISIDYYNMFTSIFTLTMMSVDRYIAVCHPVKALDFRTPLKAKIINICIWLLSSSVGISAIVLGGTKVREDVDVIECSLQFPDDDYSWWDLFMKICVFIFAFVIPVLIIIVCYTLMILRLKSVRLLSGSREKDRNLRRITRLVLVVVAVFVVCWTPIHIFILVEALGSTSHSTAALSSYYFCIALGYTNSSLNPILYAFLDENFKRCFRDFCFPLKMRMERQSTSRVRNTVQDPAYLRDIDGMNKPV
Compound,Selectivity μ : κ : δ (human κ opioid receptor [1]),Selectivity μ : κ : δ (human κ opioid receptor [2]),Functional character at κ receptor (full/partial agonist) (human κ opioid receptor [3]),Functional character at μ receptor (full/partial agonist) (human μ opioid receptor),IC50 (human κ opioid receptor [4]) [µM]
O=C(/C=C/C(=O)Oc1ccc2c(c1)[C@@]13CCCC[C@H]1[C@@H](C2)N(CC1CCC1)CC3)Oc1ccc2c(c1)[C@@]13CCCC[C@H]1[C@@H](C2)N(CC1CCC1)CC3 [Compound 4],3/1/120,,,,
"C=CCN1CC[C@]23c4c5ccc(OC(=O)CCCCCCCCC(=O)Oc6ccc7c(c6)[C@@]68CCCC[C@@]6(O)[C@@H](C7)N(CC6CCC6)CC8)c4O[C@H]2C(=O)CC[C@@]3(O)[C@H]1C5 [Compound 15a, (5α)-17-Allyl-14-hydroxy-6-oxo-4,5-epoxymorphinan-3-yl-17-((−)-N-cyclobutylmethyl-14-hydroxyl-mophinan-3-yl) decanedioate.]",,3/1/130,partial κ agonists,,
"O=C(CCCCCCCCC(=O)Oc1ccc2c(c1)[C@@]13CCCC[C@@]1(O)[C@@H](C2)N(CC1CCC1)CC3)Oc1ccc2c(c1)[C@@]13CCCC[C@H]1[C@@H](C2)N(CC1CCC1)CC3 [Compound 15b, ((−)-17-N-cyclobutylmethyl)morphinan-3-yl-((−)-14-hydroxyl-17-N-cyclobutylmethyl) morphinan-3-yl) decanedioate]",,1/1/110,partial κ agonists,,
"CO[C@@]12CCCC[C@@]13CCN(CC1CCC1)[C@@H]2Cc1ccc(OC(=O)CCCCCCCCC(=O)Oc2ccc4c(c2)[C@@]25CCCC[C@@]2(OC)[C@@H](C4)N(CC2CCC2)CC5)cc13 [Compound 9b, Bis((−)-14-methoxy-17-N-cyclobutylmethyl)morphinan-3-yl) decanedioate]",,1/1/50,partial κ agonists,,
"c1c2c(cc3sc(NCCCCCCCCCCNc4nc5cc6c(cc5s4)C[C@@H]4[C@@H]5CCCC[C@]65CCN4CC4CC4)nc13)C[C@@H]1[C@@H]3CCCC[C@]23CCN1CC1CC1 [Compound 12, (−)-3,3′-(decane-1,10-diaminothiazolo)bis(cyclopropylmethyl)morphinan hydrochloride]",,9/1/140,full κ agonists,partial μ agonists,> 10
O=C(CCCCCCCCC(=O)Oc1ccc2c(c1)[C@@]13CCCC[C@H]1[C@@H](C2)N(CC1CCC1)CC3)Oc1ccc2c(c1)[C@@]13CCCC[C@H]1[C@@H](C2)N(CC1CCC1)CC3 [Compound 3],2/1/90,,,,
"C=CCN1CC[C@]23c4c5ccc(OC(=O)CCCCCCCCC(=O)Oc6ccc7c(c6)[C@@]68CCCC[C@@]6(OC)[C@@H](C7)N(CC6CCC6)CC8)c4O[C@H]2C(=O)CC[C@@]3(O)[C@H]1C5 [Compound 15c, (5α)-17-allyl-14-hydroxy-6-oxo-4,5-epoxymorphinan-3-yl-((−)-14-methoxyl-17-N-cyclobutylmethyl)morphinan-3-yl) decanedioate]",,4/1/280,partial κ agonists,,
"O=C(CCCCCCCCC(=O)Nc1nc2cc3c(cc2s1)C[C@@H]1[C@@H]2CCCC[C@]32CCN1CC1CC1)Nc1nc2cc3c(cc2s1)C[C@@H]1[C@@H]2CCCC[C@]32CCN1CC1CC1 [Compound 11, Bis((−)-3-aminothiazolo-N-cyclopropyl-methylmorphinan)sebacamide hydrochloride]",,24/1/460,full κ agonists,partial μ agonists,> 10
"CO[C@@]12CCCC[C@@]13CCN(CC1CCC1)[C@@H]2Cc1ccc(O)cc13 [Compound 8, (−)-14-methoxybutorphanol]",,1/1/58,partial κ agonists,,
"CO[C@@]12CCCC[C@@]13CCN(CC1CCC1)[C@@H]2Cc1ccc(OC(=O)CCCCCCCCC(=O)OCc2ccccc2)cc13 [Compound 13b, Benzyl (−)-14-methoxy-butorphanol-3-yl decanedioate]",,1/1/93,partial κ agonists,,
"Nc1nc2cc3c(cc2s1)C[C@@H]1[C@@H]2CCCC[C@]32CCN1CC1CC1 [Compound 10, ATPM]",31/1/592,,,,
